Source: PubChem (The Scripps Research Institute Molecular Screening Center)
M4 antag: human M4 muscarinic receptor antagonists, primary screen, CHO cells, Fluo-8 calcium fluorescence; CHO-hM4 cells, ACh EC80; inhibition, % at 3 µM; AID 624125, 2012; 360,000 compounds, 0.73% hits;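 active = inhibition above its plate's cutoff, the mean inhibition of sample wells plus 3 SD, cut at about 27% in these data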;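 note: 0% = acetylcholine EC80 with DMSO and 100% = DMSO without agonist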
M5 antag: human M5 muscarinic receptor antagonists, primary screen, CHO cells, Fluo-8 calcium fluorescence; Muscarinic acetylcholine receptor M5 (Homo sapiens), P08912; CHO-hM5 cells, ACh EC80; inhibition, % at 3 µM; 360,000 compounds, 0.59% hits; AID 624040, 2012;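 active = inhibition above a per-plate cutoff, the mean of that plate's test compounds plus 3 SD, cut at about 27% in these data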;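 note: 0% = acetylcholine EC80 with DMSO and 100% = DMSO without agonist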
Target sequence (P08912 whole entry, looked up): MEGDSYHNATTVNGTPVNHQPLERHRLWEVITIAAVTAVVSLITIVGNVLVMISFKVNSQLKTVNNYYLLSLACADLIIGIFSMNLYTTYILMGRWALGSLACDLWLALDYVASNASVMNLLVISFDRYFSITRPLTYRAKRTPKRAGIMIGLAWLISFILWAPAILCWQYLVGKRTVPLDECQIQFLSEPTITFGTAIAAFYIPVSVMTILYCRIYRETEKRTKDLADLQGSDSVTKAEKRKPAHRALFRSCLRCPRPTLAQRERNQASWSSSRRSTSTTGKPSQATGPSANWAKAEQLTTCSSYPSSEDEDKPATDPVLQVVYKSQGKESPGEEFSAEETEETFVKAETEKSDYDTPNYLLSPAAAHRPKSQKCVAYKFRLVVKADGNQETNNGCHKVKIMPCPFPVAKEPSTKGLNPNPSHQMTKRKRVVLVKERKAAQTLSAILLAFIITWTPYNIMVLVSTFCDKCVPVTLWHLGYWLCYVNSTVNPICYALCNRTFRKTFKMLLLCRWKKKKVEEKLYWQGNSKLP
CHRM4 agonist: human M4 muscarinic receptor agonists, primary screen, CHO-K1 cells, Fluo-8 calcium fluorescence; activation, % at 3 µM; AID 624127, 2012; 360,000 compounds, 0.14% hits; CHO-K1 hM4/Gqi5; vehicle 0%, full acetylcholine response 100%;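 active = activation above the run mean over all test wells plus 3 SD, cut at about 32% in these data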;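 note: peak over basal fluorescence ratio per well then scaled between controls; 0% = DMSO wells and 100% = acetylcholine at EC100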
M4 PAM: human M4 muscarinic receptor positive allosteric modulators, primary screen, CHO-K1 cells, Fluo-8 calcium fluorescence. Muscarinic acetylcholine receptor M4 (Homo sapiens), P08173. 360,000 compounds, 0.4% hits. AID 624126, 2012. CHO-K1 hM4/Gqi5, ACh EC20; 0% = ACh EC20, 100% = maximal ACh. activation, % at 3 µM;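 active = activation above its plate's cutoff, the mean activation of sample wells plus 3 SD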
M5 ag: human M5 muscarinic receptor agonists, primary screen, CHO-K1 cells, Fluo-8 calcium fluorescence. Muscarinic acetylcholine receptor M5 (Homo sapiens), P08912. CHO-K1 hM5 cells; 0% DMSO wells, 100% maximal acetylcholine response. activation, % at 3 µM. 360,000 compounds, 0.19% hits. AID 624037, 2012;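 active = activation above the run's mean over test compounds plus 3 SD, cut at about 23% in these data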;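 note: signal is peak over basal fluorescence ratio across the kinetic read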
CHRM5 PAM: human M5 muscarinic receptor positive allosteric modulators, primary screen, CHO-K1 cells, Fluo-8 calcium fluorescence | activation, % at 3 µM | Muscarinic acetylcholine receptor M5 (Homo sapiens), P08912 | CHO-K1 hM5, ACh EC20 PAM; 0% = ACh EC20, 100% = ACh EC100 | 360,000 compounds, 0.3% hits;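 active = activation above the run cutoff, the mean activation of all test compounds plus 3 SD, cut at about 18% in these data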
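Probe or stimulus: acetylcholine, EC20 level; Assay system: human M5 receptor in CHO-K1 cells; Schedule: compound preincubation 140 s before EC20 acetylcholine addition; Technique: intracellular calcium via Fluo-8 fluorescence; Dosing: single-point, 3 µM nominal; Read-out basis: percent activation from peak-over-basal fluorescence ratio, scaled EC20-to-EC100 acetylcholine; Repeats: one well per compound, no replicates.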
Numbers without * were called inactive. Compounds with a hit are over-represented: about 1.9% of the library has one in this group of screens.

What do the screens show for `Cc1cc(C)[n+]2[nH]c(N)c(N=Nc3ccccc3)c2n1`?
M4 antag: 1; M5 antag: -17; CHRM4 agonist: 2; M4 PAM: 10; M5 ag: 3; CHRM5 PAM: 22*

What do the screens show for `Cn1ccnc1C1CCCCN1Cc1nc(-c2ccc3c(c2)OCO3)no1` (stereo not drawn)?
M4 antag: 27*; M5 antag: 15; CHRM4 agonist: -1; M4 PAM: -25; M5 ag: -21; CHRM5 PAM: -26

How did CS(=O)(=O)c1ccccc1-c1nnc(NC(=O)c2ccco2)o1 do in these assays?
M4 antag: 39*; M5 antag: -3; CHRM4 agonist: 0; M4 PAM: -4; M5 ag: 0; CHRM5 PAM: 0

What do the screens show for `O=C1NCCN1CCNS(=O)(=O)c1ccc(F)c(Cl)c1`?
M4 antag: 7; M5 antag: 2; CHRM4 agonist: 1; M4 PAM: -4; M5 ag: 0; CHRM5 PAM: 3

What do the screens show for `Cc1ccc(C)c(S(=O)(=O)NCc2ccc(C(=O)N3CCN(C)CC3)cc2)c1`?
M4 antag: -12; M5 antag: -7; CHRM4 agonist: 1; M4 PAM: 20*; M5 ag: 3; CHRM5 PAM: 14

What do the screens show for `Cc1cc2c(cc1S(=O)(=O)N(C)c1ccccc1)n(C)c(=O)n2C`?
M4 antag: 99*; M5 antag: 8; CHRM4 agonist: -2; M4 PAM: -17; M5 ag: 3; CHRM5 PAM: -4

How did O=C(Nc1cccnc1)c1cc(-c2ccco2)on1 do in these assays?
M4 antag: -8; M5 antag: -8; CHRM4 agonist: 0; M4 PAM: 2; M5 ag: 2; CHRM5 PAM: -4

What do the screens show for `Cc1ccsc1C(=O)N1CCN(S(=O)(=O)c2cccs2)CC1`?
M4 antag: -4; M5 antag: 6; CHRM4 agonist: 2; M4 PAM: 0; M5 ag: -5; CHRM5 PAM: 0

Results for CCOC(=O)c1c(COC(=O)c2ccco2)nc2ccccc2[n+]1[O-] ?
M4 antag: -3; M5 antag: 4; CHRM4 agonist: 2; M4 PAM: -4; M5 ag: -1; CHRM5 PAM: -2

What do the screens show for `Cc1cc(C)cc(OCC(=O)NNC(=S)NC(=O)C2CC2)c1`?
M4 antag: 4; M5 antag: 28*; CHRM4 agonist: 6; M4 PAM: 9; M5 ag: -3; CHRM5 PAM: -2

What do the screens show for `COc1ccc(OC)c(-c2cc(C(=O)Nc3ccccc3C(N)=O)c3ccccc3n2)c1`?
M4 antag: 31*; M5 antag: 20; CHRM4 agonist: 19; M4 PAM: -10; M5 ag: 5; CHRM5 PAM: -26

What do the screens show for `CCOC(=O)C1(C)CCCN1C(=O)c1cncc(Br)c1` (stereo not drawn)?
M4 antag: -8; M5 antag: 1; CHRM4 agonist: 0; M4 PAM: -1; M5 ag: -1; CHRM5 PAM: 0

What do the screens show for `Cc1c(NC(=O)CSc2nnnn2C)c(=O)n(-c2ccccc2)n1C`?
M4 antag: 1; M5 antag: -1; CHRM4 agonist: 0; M4 PAM: 4; M5 ag: -4; CHRM5 PAM: 2

How did CCCC(C)C(=O)Nc1ccc(S(N)(=O)=O)cc1 (stereo not drawn) do in these assays?
M4 antag: -7; M5 antag: -9; CHRM4 agonist: 1; M4 PAM: 23*; M5 ag: -3; CHRM5 PAM: 8
